Screening data deposited in PubChem by several laboratories.
A selection: hits, their analogues and other compounds. The true share with any hit is near 4.1%.
KCNQ1 act: potentiates or activates the human KCNQ1 potassium channel. CHO-K1 KCNQ1, thallium flux FluxOR fluorescence; hits give high values. B-score at 10 µM. 310,000 tested, 0.35% active;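 active means fluorescence ratio B-score, a plate-corrected score, at least three library SD, with initial intensity B-score within 5 SD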
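assay system = KCNQ1-transfected CHO-K1 cells | medium = assay buffer with matched DMSO | probe or stimulus = depolarizing K+/Tl+ stimulus, K2SO4 and Tl2SO4 each 12.5 mM in 5x stock | dosing = single dose | incubation = dye 90 min, compound 20 min, room temperature | detection = kinetic FluxOR fluorescence, 10 s baseline plus 110 s post-stimulus | evaluation = ratio B score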
KCC2 mod: modulates chloride dependent transport by human KCC2. Q9H2X9. KCC2 cells, thallium flux FluoZin-2 fluorescence. B-score of Tl+ flux slope (higher = more flux/activation; lower = inhibition) at 10 µM. 190,000 tested, 2.2% active;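 active means thallium flux slope and its plate-corrected score both differing from the plate sample mean at a set confidence after two filtering rounds, in either direction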;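 further: slope of fluorescence scaled to starting intensity during 10 to 20 s after thallium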
KCNQ1 block: inhibitors of human KCNQ1 potassium channel; CHO-K1 KCNQ1, FluxOR thallium flux fluorescence; hits give high values; B-score at 10 µM; 310,000 tested, 1.3% active; AID 2642; P51787;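 active means compounds whose thallium flux B-score, printed positive for inhibition, exceeds three library SD while starting fluorescence stays within three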;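 further: channel opened by potassium depolarization with thallium stimulus after 20 min compound exposure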
hERG protect: compounds protecting human hERG from proarrhythmic drug block | CHO-hERG, FluxOR thallium flux, dofetilide IC70 present | AID 1511 | 310,000 tested, 0.51% active | activation (rescue from dofetilide block), less the hit threshold, % at 10 µM;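 active means activation above the mean of controls blocked by dofetilide plus 5 SD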;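 further: thallium influx through hERG after potassium depolarization seen as dye fluorescence rise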
KCNK9 inh: blocks the human KCNK9 two-pore domain potassium channel | HEK293 KCNK9, FluxOR thallium flux fluorescence; hits give low values | B-score at 10 µM | Q9NPC2 | 310,000 tested, 1.2% active | AID 488922;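 active means ratio B-score over 3 SD below the library mean, with starting fluorescence within 5 SD of its mean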;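 further: negative B-score means less thallium flux so channel inhibition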
KCNK3 block: human KCNK3 channel inhibition, primary screen; O14649; CHO-KCNK3 thallium flux, FluxOR fluorescence; hits give low values; B-score at 10 µM; 340,000 tested, 0.84% active; AID 602410;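 active means B-score under library mean minus 4 SD, starting fluorescence ratio at most library mean plus 5 SD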;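 further: more negative B-score means stronger inhibition of thallium flux through KCNK3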
Target sequence (O14649 whole entry, looked up): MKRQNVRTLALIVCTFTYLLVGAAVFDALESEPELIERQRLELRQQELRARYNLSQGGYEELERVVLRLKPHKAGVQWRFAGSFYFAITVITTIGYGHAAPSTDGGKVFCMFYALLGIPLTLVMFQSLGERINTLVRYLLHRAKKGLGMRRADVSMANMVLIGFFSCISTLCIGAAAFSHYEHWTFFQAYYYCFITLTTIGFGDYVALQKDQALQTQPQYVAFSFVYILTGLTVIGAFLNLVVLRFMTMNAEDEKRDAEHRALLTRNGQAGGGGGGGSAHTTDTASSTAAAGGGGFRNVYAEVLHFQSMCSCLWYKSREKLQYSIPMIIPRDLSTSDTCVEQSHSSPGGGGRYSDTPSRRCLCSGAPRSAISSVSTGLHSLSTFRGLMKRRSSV
KCNK9 block conf: confirmation of human KCNK9 potassium channel inhibitors | 4,900 tested, 43% active | HEK293 KCNK9 cells, FluxOR thallium flux fluorescence | inhibition, % at 10 µM | shares compounds with KCNK9 inh;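 active means thallium signal inhibited by more than 5 SD of the compound-free buffer control wells, on both duplicate plates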;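 further: 0% = assay buffer control wells without compound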
Kir21 sel: tests whether KCNK9 modulators also affect mouse Kir2.1; shares compounds with KCNK9 inh; Kir2.1 cells, FluxOR thallium flux fluorescence; inhibition, % at 10 µM; 4,900 tested, 4% active;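 active means thallium signal drop more than 5 SD beyond the mean of the no-compound control wells, seen in both duplicate plates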;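 further: signal is fluorescence rise after thallium addition divided by baseline fluorescence; plate controls were assay buffer only for no effect and full block by chlorpromazine control for full effect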
HEK293 Tl ctr: non-induced cell nonspecific activity of KCNK9 modulators. inhibition, % at 10 µM. shares compounds with KCNK9 inh. non-induced KCNK9-HEK293, FluxOR thallium flux. 4,900 tested, 40% active;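 active means thallium signal drop beyond 5 SD of the untreated control mean, on both duplicate plates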;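 further: plate controls were buffer only IC0 wells for no effect and SID17386958 at its maximal inhibitory level for full effect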
KCNK3 confirm: human KCNK3 channel inhibition, confirmation assay; 2,400 tested, 99% active; ratio percent of control, % at 10 µM; CHO-KCNK3 thallium flux, FluxOR fluorescence; 0% buffer, 100% carvedilol maximal block; shares compounds with KCNK3 block;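 active means ratio percent of control, averaged over triplicates, above buffer control mean plus 5 SD, cut at about 64% in these data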;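 further: ratio is the fluorescence rise from min to max over baseline after thallium stimulus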
KCNK3 uninduced: activity in cells without induced KCNK3 expression. non-induced KCNK3 parental cells, FluxOR thallium flux; hits give low values. AID 651747. thallium flux ratio (lower = more inhibition) at 10 µM. shares compounds with KCNK3 block. 2,400 tested, 40% active;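 active means thallium flux ratio, averaged over three wells, more than 5 SD below the buffer control mean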;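 further: host cells are CHO cells without KCNK3 induction; ratio is peak minus trough fluorescence over baseline then normalized to buffer controls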
Numbers without * were called inactive.

How did COc1ccc(OC)c(NC(=O)CN(Cc2ccc(F)cc2)C2CCCCC2)c1 do in these assays?
KCNQ1 act: inactive; KCNQ1 block: inactive; hERG protect: -19; KCNK9 inh: -14*; KCNK3 block: -8.8*; KCNK9 block conf: 69%*; Kir21 sel: inactive; HEK293 Tl ctr: 48%*; KCNK3 confirm: 56*; KCNK3 uninduced: 0.12*

What do the screens show for `CCCCC(CC)C(=O)Oc1ccc(O)c(C(C)(C)C)c1` (centres undefined)?
KCNQ1 act: inactive; KCC2 mod: 0.52; KCNQ1 block: inactive; hERG protect: -11; KCNK9 inh: -16*; KCNK3 block: -12*; KCNK9 block conf: 74%*; Kir21 sel: inactive; HEK293 Tl ctr: 31%*; KCNK3 confirm: 79*; KCNK3 uninduced: inactive

Results for COc1cc(Cl)ccc1OCc1cc(C(=O)N2C[C@]3(C)C[C@H]2CC(C)(C)C3)no1 ?
KCNQ1 act: inactive; KCNQ1 block: inactive; hERG protect: -11; KCNK9 inh: inactive; KCNK3 block: inactive; KCNK9 block conf: inactive; Kir21 sel: inactive; HEK293 Tl ctr: inactive

What do the screens show for `O=C(O)c1cc([N+](=O)[O-])ccc1NCc1ccccn1`?
KCNK3 block: inactive

What do the screens show for `CCCOc1ccc(CNC(=O)c2ccc3c(c2)N(CC)CCS3)cc1`?
KCNQ1 act: inactive; KCNQ1 block: inactive; hERG protect: -10; KCNK9 inh: inactive; KCNK3 block: inactive; KCNK9 block conf: inactive; Kir21 sel: inactive; HEK293 Tl ctr: inactive

What do the screens show for `Cc1onc(-c2ccc(Cl)cc2)c1-c1ccnc(SCC(=O)Nc2ccc(C(C)C)cc2)n1`?
KCNQ1 act: inactive; KCC2 mod: -0.86; KCNQ1 block: inactive; hERG protect: -5; KCNK9 inh: -9.6*; KCNK3 block: -11*; KCNK9 block conf: 40%*; Kir21 sel: inactive; HEK293 Tl ctr: 29%*; KCNK3 confirm: 115*; KCNK3 uninduced: inactive

How did O=C(NCCN1C(=O)S/C(=C\c2ccc(OC(F)F)cc2)C1=O)C1=COCCO1 do in these assays?
KCNQ1 act: inactive; KCNQ1 block: inactive; hERG protect: -9; KCNK9 inh: inactive; KCNK3 block: inactive; KCNK9 block conf: inactive; Kir21 sel: inactive; HEK293 Tl ctr: inactive

Results for CC1CC(C)CN(C(=O)c2ccc(S(=O)(=O)N3CC(C)CC(C)C3)cc2)C1 (centres undefined) ?
KCNQ1 act: inactive; KCNQ1 block: inactive; hERG protect: -6; KCNK9 inh: inactive; KCNK3 block: inactive; KCNK9 block conf: inactive; Kir21 sel: inactive; HEK293 Tl ctr: inactive

How did O=C(NN=C1CCCC1)c1[nH]c2ccc(Br)cc2c1-c1ccccc1 do in these assays?
KCNQ1 act: inactive; KCC2 mod: -0.61; KCNQ1 block: 7*; hERG protect: -16; KCNK9 inh: -8.7*; KCNK3 block: inactive; KCNK9 block conf: inactive; Kir21 sel: inactive; HEK293 Tl ctr: inactive; KCNK3 confirm: 91*; KCNK3 uninduced: inactive

What do the screens show for `N#Cc1ccc(-c2ccco2)nc1SCC(=O)c1ccc(Cl)cc1`?
KCNQ1 act: inactive; KCC2 mod: -0.012; KCNQ1 block: inactive; hERG protect: -17; KCNK9 inh: -8.3*; KCNK3 block: -13*; KCNK9 block conf: 44%*; Kir21 sel: inactive; HEK293 Tl ctr: 38%*; KCNK3 confirm: 146*; KCNK3 uninduced: 0.14*

Results for COc1ccc(N(Cc2ccccc2)S(=O)(=O)c2cccc(C(=O)NCC3CCCO3)c2)cc1 (centres undefined) ?
KCNK3 block: inactive

How did CCn1nc(C(=O)Nc2cccc3ccccc23)c(Cl)c1Cl do in these assays?
KCNQ1 act: inactive; KCC2 mod: 0.00054; KCNQ1 block: inactive; hERG protect: -17; KCNK9 inh: -10*; KCNK3 block: inactive; KCNK9 block conf: 49%*; Kir21 sel: inactive; HEK293 Tl ctr: 36%*; KCNK3 confirm: 126*; KCNK3 uninduced: 0.16*

How did Clc1cccc(OCCN2CCN(CCOc3cccc(Cl)c3)CC2)c1 do in these assays?
KCNQ1 act: inactive; KCC2 mod: 0.42; KCNQ1 block: inactive; hERG protect: -23; KCNK9 inh: inactive; KCNK3 block: inactive; KCNK9 block conf: inactive; Kir21 sel: inactive; HEK293 Tl ctr: inactive

Results for Cc1ccc(C)c(N2CCN(S(=O)(=O)c3ccc4c(c3)CC(C)N4C(=O)C3CC3)CC2)c1 (centres undefined) ?
KCNQ1 act: inactive; KCNQ1 block: inactive; hERG protect: -13; KCNK9 inh: inactive; KCNK3 block: -9.3*; KCNK9 block conf: inactive; Kir21 sel: inactive; HEK293 Tl ctr: inactive; KCNK3 confirm: 75*; KCNK3 uninduced: inactive

What do the screens show for `Cc1cccc(OCC(=O)NC(C)C(=O)N/N=C/c2c(OCc3ccccc3)ccc3ccccc23)c1` (centres undefined)?
KCNQ1 act: inactive; KCC2 mod: -0.96; KCNQ1 block: inactive; hERG protect: -11; KCNK9 inh: -16*; KCNK3 block: -9.4*; KCNK9 block conf: 66%*; Kir21 sel: inactive; HEK293 Tl ctr: 48%*; KCNK3 confirm: 105*; KCNK3 uninduced: inactive

Results for CC(C)N(C(=S)Nc1cccc(C(F)(F)F)c1)C(C)c1ccccn1 (centres undefined) ?
KCNQ1 act: inactive; KCC2 mod: -0.39; KCNQ1 block: 12*; hERG protect: -11; KCNK9 inh: -17*; KCNK3 block: -11*; KCNK9 block conf: 77%*; Kir21 sel: inactive; HEK293 Tl ctr: 44%*; KCNK3 confirm: 133*; KCNK3 uninduced: 0.12*

What do the screens show for `OC(CNc1nc(C(F)(F)F)nc2ccccc12)c1ccccc1` (centres undefined)?
KCNQ1 act: inactive; KCNQ1 block: inactive; hERG protect: -10; KCNK9 inh: -12*; KCNK3 block: -13*; KCNK9 block conf: 61%*; Kir21 sel: inactive; HEK293 Tl ctr: inactive; KCNK3 confirm: 118*; KCNK3 uninduced: inactive
